Results as given in article PMC3567311 (ACS chemical biology, 2012).
Like-named read-outs stand apart in the source and are kept apart here.

Key:
[1] = target: T1, Kvβ2 (Rattus norvegicus, UniProt P62483, W272A); format: binding
T1 sequence (P62483 36-361 W272A): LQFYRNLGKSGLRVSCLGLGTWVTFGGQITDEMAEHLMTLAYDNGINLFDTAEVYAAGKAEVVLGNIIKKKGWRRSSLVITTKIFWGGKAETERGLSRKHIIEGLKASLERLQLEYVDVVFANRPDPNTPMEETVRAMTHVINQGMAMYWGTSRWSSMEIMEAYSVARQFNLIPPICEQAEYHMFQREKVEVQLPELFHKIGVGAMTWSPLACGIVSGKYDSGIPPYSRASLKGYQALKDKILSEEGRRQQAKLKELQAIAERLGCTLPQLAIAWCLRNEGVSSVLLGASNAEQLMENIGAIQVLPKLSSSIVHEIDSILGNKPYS

[2] = target: T2, Kvβ1 (Rattus norvegicus, UniProt P63144, C7A); experiment: inside-out patch clamp dose-response; format: cell-based
T2 sequence (P63144 whole entry C7A, the tested form may be a part): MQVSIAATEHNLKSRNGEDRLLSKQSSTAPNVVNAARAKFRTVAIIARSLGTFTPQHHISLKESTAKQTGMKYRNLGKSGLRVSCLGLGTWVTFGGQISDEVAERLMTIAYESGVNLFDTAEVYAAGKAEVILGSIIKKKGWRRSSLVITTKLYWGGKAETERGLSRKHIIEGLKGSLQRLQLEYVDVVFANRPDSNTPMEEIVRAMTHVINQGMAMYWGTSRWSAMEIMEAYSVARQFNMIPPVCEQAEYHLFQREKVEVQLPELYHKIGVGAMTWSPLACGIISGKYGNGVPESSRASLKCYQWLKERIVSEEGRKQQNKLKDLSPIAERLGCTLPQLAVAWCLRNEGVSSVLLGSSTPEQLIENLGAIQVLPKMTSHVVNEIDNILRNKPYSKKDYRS
T2 sequence (P10499 whole entry partner, the tested form may be a part): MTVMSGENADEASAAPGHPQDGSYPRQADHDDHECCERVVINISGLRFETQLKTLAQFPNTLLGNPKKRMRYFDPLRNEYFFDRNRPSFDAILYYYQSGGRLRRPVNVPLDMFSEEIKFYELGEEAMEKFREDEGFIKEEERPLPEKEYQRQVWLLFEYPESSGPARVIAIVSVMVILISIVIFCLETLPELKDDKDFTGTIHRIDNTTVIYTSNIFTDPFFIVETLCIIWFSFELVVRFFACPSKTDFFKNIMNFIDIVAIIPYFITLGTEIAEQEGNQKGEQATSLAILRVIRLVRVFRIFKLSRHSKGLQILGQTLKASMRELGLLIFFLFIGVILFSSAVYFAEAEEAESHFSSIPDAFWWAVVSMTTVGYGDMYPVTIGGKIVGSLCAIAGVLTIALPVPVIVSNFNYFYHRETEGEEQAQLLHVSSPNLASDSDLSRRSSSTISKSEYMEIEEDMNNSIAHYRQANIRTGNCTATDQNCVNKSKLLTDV
Outline: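 Inside-out patches from Xenopus oocytes injected with mixed mRNAs of rat Kv1.1 and rat Kvβ1 (Cys7→Ala), or with a Kvβ1-Kv1.1 fused chimera. Currents elicited by stepping from −80 mV to +60 mV for 400 ms. Test compound was dissolved in DMSO, diluted into internal buffer (final 1% DMSO) and perfused at several concentrations. ΔIss = rise in steady-state current as a fraction of initial inactivating current. EC50 taken from the dose-response curve.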

[3] = target: T2, Kvβ1; experiment: inside-out patch clamp dose-response; format: cell-based; remark: listed apart in the source
[4] = target: T1, Kvβ2; experiment: scintillation proximity assay, competition with 3H-cortisone; conditions: read-out: % reduction of cortisone binding at 250 μM
[5] = target: T1, Kvβ2; experiment: as above; conditions: read-out: % reduction of cortisone binding at 250 μM; remark: listed apart in the source

Row | Structure (SMILES) | Ki [1] | EC50 [2] | EC50 [3] | inhibition at 250 µM [4] | inhibition at 250 µM [5]
1 | C[C@]12CCC(=O)C=C1CC[C@@H]1[C@@H]2C(=O)C[C@@]2(C)[C@H]1CC[C@]2(O)C(=O)CO [cortisone] | 30 ± 10 µM | 46 µM | – | – | –
2 | CC(=O)OCC(=O)[C@@]1(O)CC[C@H]2[C@@H]3CCC4=CC(=O)CC[C@]4(C)[C@H]3C(=O)C[C@@]21C [cortisone 21-acetate] | – | – | 9 ± 1.1 µM | 95 ± 0.2% | –
3 | CCC(=O)O[C@]1(C(=O)SCF)[C@H](C)C[C@H]2[C@@H]3C[C@H](F)C4=CC(=O)C=C[C@]4(C)[C@@]3(F)[C@@H](O)C[C@@]21C [fluticasone propionate] | – | – | 0.037 ± 0.0011 µM | – | 98 ± 0.1%
